# Screening data: PubChem, The Scripps Research Institute Molecular Screening Center
# HTR1A agonist: 5-HT1a (human) receptor agonism; P08908; activation, % at 10 µM; AID 567; 65,000 compounds, 0.56% hits; CHO 5-HT1a Ga15 NFAT-bla reporter, FRET ratio; 0% basal, 100% maximal reference agonist;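 active means activation above the screen-wide mean activation plus 3 SD, cut at about 19% in these data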;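 further: 0% = DMSO wells and 100% = 5-CT at EC100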
# 5HT1E antag: blocks the human 5-HT1E serotonin receptor; inhibition, % at 6 µM; 65,000 compounds, 0.99% hits; CHO 5-HT1E Ga15 NFAT-bla reporter, FRET, antagonist; P28566;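 active means inhibition above a set limit, the mean inhibition across every tested compound plus 3 SD, cut at about 29% in these data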;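 further: signal is the 460 over 535 nm emission ratio of beta-lactamase substrate; 0% = agonist plus DMSO wells and 100% = wells without agonist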
# Target sequence (P28566 whole entry, looked up): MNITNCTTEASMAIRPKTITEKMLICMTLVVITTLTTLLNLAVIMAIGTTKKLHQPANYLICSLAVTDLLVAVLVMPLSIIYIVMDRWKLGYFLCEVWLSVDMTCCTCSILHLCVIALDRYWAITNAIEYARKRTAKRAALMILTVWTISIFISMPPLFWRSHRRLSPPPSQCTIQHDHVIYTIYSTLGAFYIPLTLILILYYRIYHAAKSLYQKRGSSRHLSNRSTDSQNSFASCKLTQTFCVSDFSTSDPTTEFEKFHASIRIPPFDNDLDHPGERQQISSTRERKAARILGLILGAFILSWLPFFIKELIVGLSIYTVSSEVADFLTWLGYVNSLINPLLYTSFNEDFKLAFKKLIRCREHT
# HTR1E agonist: agonists of human 5-HT1E serotonin receptor | CHO 5-HT1E Ga15 NFAT-bla reporter, FRET; 0% DMSO wells, 100% control agonist wells | activation, % at 6 µM | 65,000 compounds, 0.69% hits | P28566;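 active means activation above a set limit, the screen-wide mean activation plus 3 SD, cut at about 8.5% in these data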;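 further: 100% = positive control agonist at 1 µM giving full maximal response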
# 5HT1a antag: blocks the human serotonin 5-HT1a receptor; P08908; CHO 5-HT1a Ga15 NFAT-bla reporter, antagonist mode; inhibition, % at 10 µM; 62,000 compounds, 0.68% hits;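 active means inhibition above the mean of all tested compounds plus 3 SD, cut at about 43% in these data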;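 further: receptor stimulated by 5-CT agonist at 100 nM near EC80; beta-lactamase reporter measured by ratiometric fluorescence of a cleavable substrate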
# Jurkat tox 60K: cytotoxic compounds reducing Jurkat cell viability; inhibition, % at 4 µM; Jurkat E6.1 viability, ATP luminescence, 48 h; 56,000 compounds, 1.2% hits;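 active means inhibition above the mean inhibition of all tested compounds plus 3 SD, cut at about 28% in these data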
# HEK293 NFkB inh: inhibitors of the PMA/ionomycin-induced NF-kB reporter in HEK293 cells; HEK-293 NF-kB luciferase reporter, luminescence; inhibition, % at 3 µM; 62,000 compounds, 0.21% hits;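 active means inhibition above the mean of all tested compounds plus 3 SD, cut at about 40% in these data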;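 further: 0% = stimulated DMSO wells and 100% = 10 µM reference inhibitor 5653914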
#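 Reagent: PMA plus ionomycin mix as NF-kB-activating stimulus. Assay system: NF-kB luciferase reporter HEK-293 cells. Technique: luminescence from luciferase substrate reagent. Incubation: 1 h compound pre-incubation, 16 h PMA/ionomycin at 37 °C. Benchmarks: DMSO only as uninhibited control, 10 µM reference inhibitor as full inhibition. Repeats: tested once.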
# The depositor's hits bear a star; x = not tested or not shown. Most compounds without a hit are left out; they make up all but 3.3% or so of the library.
SMILES,HTR1A agonist,5HT1E antag,HTR1E agonist,5HT1a antag,Jurkat tox 60K,HEK293 NFkB inh
O=c1cc(-c2ccccc2)[nH]c2ccccc12,-1,53*,-1,33,93*,30
O=C(Nc1ccc(-c2noc(CCc3ccccc3)n2)cc1)c1cccnc1,-6,10,1,-8,6,-2
NC/C(=N\O)c1ccc(Cl)cc1Cl,-2,1,13*,-15,-1,1
CCCCCC(=O)OC(CN1CCCCC1)CN1CCCC1=O (stereo not drawn),-2,-6,-1,1,-4,4
O=C(Cc1ccccc1)Nc1cccc(N2CCCC2)c1,0,0,-1,17,0,16
CSc1ccccc1NC(=O)c1cccnc1,-1,-3,48*,-12,-5,1
CCNC(=O)CSc1nc2ccccc2c(=O)n1CCCOC(C)C,-3,-16,1,0,-5,13
O=C(Cn1nc(Cl)nc1Cl)c1cc2ccccc2oc1=O,-1,-5,0,15,-3,27
c1ccc(N2CCN(Cc3cn4cccnc4n3)CC2)cc1,-1,7,59*,-3,-5,-8
Cc1nnc(NCc2ccncc2)c2ccccc12,88*,-5,1,5,2,23
COc1cccc(N2CCN(Cc3coc4c(Cl)cc(Cl)cc4c3=O)CC2)c1,1,-4,32*,-1,-3,14
O=S(CCc1ccncc1)Cc1ccccc1 (stereo not drawn),40*,6,0,x,x,x
Cc1cc(C(=O)O)c(CCCN)s1,1,-1,0,-12,-3,4
NC(Cc1ccc2nonc2c1)C(=O)O (stereo not drawn),54*,-11,0,3,3,-5
Cc1cc(C)n(-c2nc(NC(C)C)nc(NC(C)C)n2)n1,-3,30*,-2,11,5,12
O=c1c2cnn(-c3ccccc3Cl)c2ncn1Cc1cccnc1,-2,1,0,-6,-1,9
COc1ccc(N(CC(=O)NCc2cccnc2)S(=O)(=O)c2c(C)nn(C)c2C)cc1,1,-6,1,-13,-6,5
COc1ccc(Cc2nnc(-c3cccc(C)c3)o2)cc1OC,-1,9,0,12,9,-1
COCCCNC(=O)c1ccc(CS(=O)(=O)c2ccc(Br)cc2)o1,0,11,0,9,4,15
Cn1c(C(=O)N(Cc2ccccc2)Cc2ccccn2)cc2sccc21,1,2,-1,22,4,18
Cc1ccc(C)c(NC(=O)c2ccc3c(c2)N(Cc2ccc(F)cc2)C(=O)CS3=O)c1 (stereo not drawn),47*,4,0,4,8,3
NC(=O)c1sc2nccc(Nc3ccccc3)c2c1N,0,9,0,4,8,45*
O=C(OCC(=O)N1CCN(C(=O)COC(=O)c2ccncc2)CC1)c1ccncc1,-2,-3,0,0,4,7
COc1ccc(N=c2oc3cc(O)ccc3cc2C(=O)NCC2CCCO2)c(OC)c1 (stereo not drawn),70*,-13,19*,-119,6,11
O=C(NC1CCCCC1)C(c1cccs1)N(Cc1cccs1)C(=O)c1ccco1 (stereo not drawn),0,0,-1,50*,-1,11
CCOc1ccc(C(C)=O)cc1Cn1nc(C(=O)O)c2ccccc2c1=O,0,26,1,4,-4,14
CC(C)OCCCn1c(=NC(=O)c2ccncc2)c(C#N)cc2c(=O)n3ccccc3nc21,37*,-6,9.1*,-34,-8,25
COCCN1CCN(c2c(C)c(C)nc3cc(-c4cccc(OC)c4)nn23)CC1,1,2,0,3,x,8
O=C(Nc1ccc2c(c1)OCO2)N1CCN(S(=O)(=O)c2ccc(Cl)cc2)CC1,-3,20,14*,8,-2,4
CN(C)c1ccc(C(=O)c2ccc(N(C)C)c(N)c2)cc1N,-2,1,-1,4,60*,11
